Source: PubChem BioAssay (several laboratories)
APP 5'UTR act – activators of APP 5'UTR luciferase reporter, primary screen, SH-SY5Y cells; hit rate 1% among 190,000; SH-SY5Y APP 5'UTR luciferase reporter, luminescence; zero percent = DMSO vehicle wells; AID 1276, 2008; activation, % at 2 µM;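 active = activation above a set limit, based on mean plus 3 SD of controls, cut at about 140% in these data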
NF-kB expr up – activators of NF-kB expression in neurons, primary screen, cell-based, HTS; human neuronal cells, NF-kB reporter expression; stronger effect = higher value; hit rate 1.6% among 190,000; fold change at 12.5 µM; AID 1239, 2008; in the data active = fold change above about 3.3
STAT3 inh – IL-6 driven STAT3 reporter inhibitors, primary screen, U3A cells, luciferase, luminescence, MLSCN library | IL-6 STAT3-luciferase reporter; host cell line lacks STAT1 | hit rate 0.89% among 190,000 | inhibition, % at 5.5 µM;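 active = inhibition above the mean inhibition across all screened compounds plus 3 SD, cut at about 44% in these data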
STAT1 inh – STAT1 signaling inhibitors, primary screen, cell-based, HTS, luciferase reporter; NIH 3T3 STAT1-luciferase reporter, IFN-gamma, luminescence; inhibition, % at 5.5 µM; hit rate 0.35% among 200,000; AID 920, 2007;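 active = inhibition above a set limit, the mean inhibition across all tested compounds plus 3 SD, cut at about 34% in these data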
STAT3 act – IL-6 driven STAT3 reporter potentiators, primary screen, U3A cells, luciferase, luminescence, MLSCN library. IL-6 STAT3-luciferase reporter; 100% = signal with IL-6 EC80 alone. activation (% of control), % at 5.6 µM. hit rate 0.91% among 190,000. AID 871, 2007;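 active = activation above the screen-wide mean of compound activation plus 3 SD, cut at about 130% in these data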
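Test system: human U3A cells carrying STAT3-luciferase construct; control set: IL-6-only wells as 100% reference; timing: compound pre-incubation 1 h before IL-6, then 6 h stimulation at 37 °C; also added: IL-6 stimulus at 33 ng/mL final; evaluation: % activation versus median of IL-6-stimulated wells; detection: reporter luminescence signal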
STAT1 activator – STAT1 signaling activators, primary screen, cell-based, HTS, luciferase reporter; NIH 3T3 STAT1-luciferase reporter, IFN-gamma, luminescence; 100% = IFN-gamma alone, no compound; activation (% of control), % at 5.5 µM; hit rate 2.6% among 200,000; AID 932, 2007;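 active = activation above the screen-wide mean activation plus 3 SD, cut at about 130% in these data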
STAT1 activ conf – STAT1 signaling activators, confirmation, cell-based, HTS, luciferase reporter. shares compounds with STAT1 activator. NIH 3T3 STAT1-luciferase reporter, IFN-gamma potentiation, luminescence; 100% = IFN-gamma EC80 alone, no compound. activation (% of control), % at 5.7 µM. hit rate 97% among 1,200. AID 1262, 2008;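 active = activation above a set limit carried over from the earlier primary STAT1 screen, cut at about 140% in these data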
NFkB act – NF-kB reporter activators, TNF-alpha stimulated, counter-screen for STAT1 activator project, cell-based, HEK293T, luciferase luminescence; shares compounds with STAT1 activator; 100% = TNF-alpha with vehicle only; activation (% of control), % at 5.7 µM; hit rate 43% among 1,200;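 active = activation above the mean of solvent-only control wells plus 3 SD, set per campaign, cut at about 130% in these data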;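 also: TNF-alpha given at a submaximal dose yielding about 80% of full reporter signal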
STAT3 act STAT1c – STAT3 reporter activation by STAT1 hits, confirmation, counter-screen for STAT1 activator project, U3A cells, luciferase, luminescence; shares compounds with STAT1 activator; IL-6; cells lack STAT1; 100 = IL-6 alone, no compound effect; activation (% of control), % at 5.7 µM; hit rate 46% among 1,200;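 active = activation above the solvent-only control well mean plus 3 SD, set per plate batch, cut at about 110% in these data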;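 also: higher means more STAT3 reporter activation so hits are non-selective activators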
Hits are given with their value; – = inactive; · = no result given. The list is not random: actives were taken first. Their share in the collection is about 5.1%.

SMILES	APP 5'UTR act	NF-kB expr up	STAT3 inh	STAT1 inh	STAT3 act	STAT1 activator	STAT1 activ conf	NFkB act	STAT3 act STAT1c
COc1ccc2nc(Nc3nc(C)c(C(C)=O)s3)sc2c1	–	–	–	–	–	164	180	–	–
CCOC(=O)c1cnc2c(C(=O)OC)cccc2c1NCc1cccnc1	–	–	–	–	–	–	·	·	·
N#C/C(=N\Nc1ccc(Cl)cc1)C(=N)N1CCCCCC1	236	–	–	–	–	158	305	135	116
Cc1ccc(/C=N/Nc2nc3ccccc3[nH]2)s1	135	3.8	–	–	–	157	190	149	121
Clc1ccc(OCc2nc(-c3ccncc3)no2)c(Cl)c1	144	5.8	–	–	–	174	230	142	116
O=C1C(C=Nc2ccccc2)=C(O)c2ccccc21	–	–	–	–	–	163	244	–	126
COC(=O)C(C)N1C(=O)S/C(=C/c2cc(C)n(-c3ccccn3)c2C)C1=O (stereo not drawn)	–	3.6	–	–	–	152	173	133	116
CC(/C=N/NC(=O)c1cccs1)=C\c1ccco1	160	5.5	–	–	–	171	173	–	–
Cc1cnc(C(=O)Nc2ccc(C(C)C)cc2)cn1	–	4.5	–	–	–	159	180	136	–
O=C1C(=C(O)c2ccccc2)C(=O)c2ccccc21	–	–	–	–	–	–	·	·	·
O=C(COC(=O)Cc1ccccc1F)Nc1ccc(SC(F)F)cc1	–	–	–	–	–	–	·	·	·
Fc1ccccc1Nc1nc2c(s1)CCc1ccccc1-2	164	7.8	–	–	–	198	268	157	161
c1ccc(SCc2cc(-c3ccccc3)no2)cc1	–	–	–	–	–	162	175	–	–
C=CCOC(=O)C1=C[C@H](c2cn(C(C)=O)c3ccccc23)C[C@H](OCCCCO)O1	–	–	·	–	·	–	·	·	·
N/C(=N\OC(=O)c1ccc(F)cc1)c1nonc1N	–	–	–	–	–	–	·	·	·
CCCC[C@@H]1CNC(=S)N1CCCC	–	–	·	–	·	–	·	·	·
COC(=O)CSc1nc2cc3c(cc2cc1C#N)OCO3	170	6.8	–	–	–	155	265	147	117
CCc1cc2c(=O)[nH]c(-c3ccccn3)nc2s1	–	–	–	–	–	152	189	137	–
CCOC(=O)CSc1nc2cc3c(cc2cc1C#N)OCCO3	181	–	–	–	–	174	293	143	123
COc1ccc(-c2nn(-c3ccccc3)cc2C(=O)OCC(=O)c2ccc(C)c([N+](=O)[O-])c2)cc1	–	–	–	–	–	–	·	·	·
O=C(CN1C(=O)NC2(CCCCCC2)C1=O)c1ccc2c(c1)OCCO2	–	–	–	–	–	160	178	136	126
CC(=O)c1ccc(N2CCN(C(=S)Nc3cccc(F)c3)CC2)cc1	–	–	–	–	–	–	·	·	·
C=C(C)C1(O)OC(=O)C=C1OC (stereo not drawn)	–	–	·	–	·	–	·	·	·
